Calls of active or inactive are those of the source. The rule behind the calls is not given here.
Legend:
MV4-11 = assay: Cell cycle arrest in human MV4-11 cells at 50 nM to 1 uM after 24 hrs by propidium iodide staining-based flow cytometric method; format: functional
Method in brief: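 Cells were stained with propidium iodide and analysed by flow cytometry for cell-cycle distribution and the subG1 fraction (fragmented DNA). Representative of at least two independent experiments.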

Mus musculus [1] = assay: Antiarthritic activity in DBA/1J mouse collagen-induced arthritis model assessed as reduction in paw thickness at 30 mg/kg, ip administered every morning for 1 week measured during compound dosing; format: functional, organism-based
Method in brief: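 Collagen type II-induced arthritis in mice, treated at 30 mg/kg versus vehicle. Clinical arthritis score and paw swelling were followed over time from the start of treatment until the end of the experiment.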

[2] = biological target: T1, Protein deacetylase HDAC6 (Homo sapiens) (UniProt Q9UBN7); conditions: 5 to 1000 nM
T1 sequence (whole entry): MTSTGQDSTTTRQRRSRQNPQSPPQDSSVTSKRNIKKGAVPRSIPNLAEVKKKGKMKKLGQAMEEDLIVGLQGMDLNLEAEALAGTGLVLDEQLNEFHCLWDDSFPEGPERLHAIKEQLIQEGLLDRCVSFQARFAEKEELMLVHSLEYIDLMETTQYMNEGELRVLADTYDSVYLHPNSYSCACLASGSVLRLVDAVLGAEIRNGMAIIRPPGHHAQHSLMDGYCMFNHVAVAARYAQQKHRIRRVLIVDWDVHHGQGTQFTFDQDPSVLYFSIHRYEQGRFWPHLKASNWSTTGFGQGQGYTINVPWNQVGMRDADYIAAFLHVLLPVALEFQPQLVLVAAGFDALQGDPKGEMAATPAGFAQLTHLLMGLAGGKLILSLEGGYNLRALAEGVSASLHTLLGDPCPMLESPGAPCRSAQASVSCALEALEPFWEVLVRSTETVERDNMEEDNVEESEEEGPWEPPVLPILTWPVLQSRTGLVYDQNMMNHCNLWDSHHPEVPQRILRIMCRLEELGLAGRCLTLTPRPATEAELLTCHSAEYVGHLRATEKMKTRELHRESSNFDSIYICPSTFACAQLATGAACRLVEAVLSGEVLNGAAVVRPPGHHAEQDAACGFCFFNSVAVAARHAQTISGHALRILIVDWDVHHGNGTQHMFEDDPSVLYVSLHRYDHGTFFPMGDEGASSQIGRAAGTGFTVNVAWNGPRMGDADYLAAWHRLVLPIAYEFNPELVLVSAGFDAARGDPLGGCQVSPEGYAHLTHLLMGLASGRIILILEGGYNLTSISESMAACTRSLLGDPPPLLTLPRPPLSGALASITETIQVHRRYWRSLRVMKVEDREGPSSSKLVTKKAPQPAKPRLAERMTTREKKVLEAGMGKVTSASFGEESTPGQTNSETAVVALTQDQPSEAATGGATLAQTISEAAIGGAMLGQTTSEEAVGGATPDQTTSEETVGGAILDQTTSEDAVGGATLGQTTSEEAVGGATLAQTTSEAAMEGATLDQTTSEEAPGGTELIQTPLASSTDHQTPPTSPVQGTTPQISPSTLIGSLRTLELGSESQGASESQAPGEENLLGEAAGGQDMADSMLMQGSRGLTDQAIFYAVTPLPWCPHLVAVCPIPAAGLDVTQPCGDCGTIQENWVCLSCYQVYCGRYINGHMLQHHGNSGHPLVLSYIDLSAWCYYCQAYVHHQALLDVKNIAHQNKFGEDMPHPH

Mus musculus [3] = assay: In vivo inhibition of HDAC6 in DBA/1J mouse assessed as induction of tubulin acetylation in liver at 0.6 mg […] by Western blot method; format: functional, organism-based
Mus musculus [4] = assay: Toxicity in DBA/1J mouse collagen-induced arthritis model assessed as effect on white blood cell count at 30 mg/kg, ip administered every morning for 12 to 14 days measured post last dose relative to vehicle-treated control; format: organism-based; conditions: in vivo
Histone deacetylase 5 = Histone deacetylase 5 (Homo sapiens, UniProt Q9UQL6); assay: Inhibition of recombinant human C-terminal His-tagged HDAC5 (656 to 1122 residues) expressed in baculovirus-infected insect cells using Boc-Lys(TFA)-AMC as substrate after 60 mins by fluorimeter
[5] = biological target: Histone deacetylase 3/Nuclear receptor corepressor 2 (HDAC3/NCoR2) (Homo sapiens, UniProt O15379); assay: biochemical; format: cell-based
Mus musculus [6] = assay: Antiarthritic activity in DBA/1J mouse collagen-induced arthritis model assessed as decrease in cellular invasion at 30 mg/kg, ip administered every morning for 12 to 14 days; format: functional, organism-based
Method in brief: (§1)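 Collagen type II-induced arthritis in mice, treated at 30 mg/kg versus vehicle. Arthritic paws were assessed histologically for synovial inflammation, cellular invasion, cartilage degradation and bone erosion.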

[7] = biological target: T1, Protein deacetylase HDAC6 (Homo sapiens); conditions: 50 nM
Mus musculus [8] = assay: Antiarthritic activity in DBA/1J mouse collagen-induced arthritis model assessed as loss of body weight at 30 mg/kg, ip administered every morning for 1 week measured during compound dosing; format: functional, organism-based
HEL = assay: Cell cycle arrest in human HEL cells at 5 to 1000 nM after 24 hrs by propidium iodide staining-based flow cytometric method; format: functional
Mus musculus [9] = assay: Antiarthritic activity in DBA/1J mouse collagen-induced arthritis model assessed as decrease in bone erosion in joints at 30 mg/kg, ip administered every morning for 12 to 14 days; format: functional, organism-based; method in brief: as §1
Mus musculus [10] = assay: Antiarthritic activity in DBA/1J mouse collagen-induced arthritis model assessed as decrease in histological scores at 30 mg/kg, ip administered every morning for 12 to 14 days measured during compound dosing relative to vehicle-treated control; format: functional; set-up: scale not given: the % may be the effect or the level left; method in brief: as §1
Histone deacetylase 11 = biological target: T2, Histone deacetylase 11 (Homo sapiens, UniProt Q96DB2); assay: Inhibition of recombinant human N-terminal His-tagged HDAC11 (1 to 347 residues) expressed in baculovirus-infected insect cells using RHKK(Ac)AMC as substrate by fluorimeter
T2 sequence (Q96DB2 whole entry): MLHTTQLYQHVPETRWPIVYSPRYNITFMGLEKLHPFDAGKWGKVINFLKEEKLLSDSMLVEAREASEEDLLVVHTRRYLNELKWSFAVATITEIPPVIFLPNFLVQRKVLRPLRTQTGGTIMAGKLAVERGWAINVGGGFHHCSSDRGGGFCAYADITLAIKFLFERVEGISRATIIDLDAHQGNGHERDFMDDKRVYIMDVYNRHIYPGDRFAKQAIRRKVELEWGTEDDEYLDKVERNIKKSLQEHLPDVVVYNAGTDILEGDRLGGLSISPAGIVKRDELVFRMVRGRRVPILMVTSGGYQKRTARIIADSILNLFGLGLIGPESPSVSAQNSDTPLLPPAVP

Mus musculus [11] = assay: Toxicity in DBA/1J mouse collagen-induced arthritis model assessed as effect on hemoglobin concentration at 30 mg/kg, ip administered every morning for 12 to 14 days measured post last dose relative to vehicle-treated control; format: organism-based; conditions: in vivo
Histone deacetylase 1 = Histone deacetylase 1 (Homo sapiens, UniProt Q13547); assay: Inhibition of recombinant human C-terminal FLAG/His-tagged HDAC1 expressed in baculovirus-infected Sf21 insect cells using RHKK(Ac)AMC as substrate after 60 mins by fluorimeter
Histone deacetylase 1, sequence (Q13547 whole entry): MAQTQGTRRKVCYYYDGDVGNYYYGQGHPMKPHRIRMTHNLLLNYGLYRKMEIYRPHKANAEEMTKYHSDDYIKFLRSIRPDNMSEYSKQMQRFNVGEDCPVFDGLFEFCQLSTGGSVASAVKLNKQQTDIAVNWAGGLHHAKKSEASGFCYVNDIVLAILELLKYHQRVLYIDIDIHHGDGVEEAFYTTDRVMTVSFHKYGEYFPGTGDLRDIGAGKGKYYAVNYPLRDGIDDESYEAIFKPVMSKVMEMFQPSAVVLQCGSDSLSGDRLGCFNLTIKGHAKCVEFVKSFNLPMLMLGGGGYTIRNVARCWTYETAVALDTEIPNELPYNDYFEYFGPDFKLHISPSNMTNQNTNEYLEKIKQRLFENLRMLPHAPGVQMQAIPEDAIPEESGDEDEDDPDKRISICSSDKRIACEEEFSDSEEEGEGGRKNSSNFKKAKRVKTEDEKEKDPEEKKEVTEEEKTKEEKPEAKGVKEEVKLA

Histone deacetylase 3/Nuclear receptor corepressor 2 (HDAC3/NCoR2), sequence (O15379 whole entry): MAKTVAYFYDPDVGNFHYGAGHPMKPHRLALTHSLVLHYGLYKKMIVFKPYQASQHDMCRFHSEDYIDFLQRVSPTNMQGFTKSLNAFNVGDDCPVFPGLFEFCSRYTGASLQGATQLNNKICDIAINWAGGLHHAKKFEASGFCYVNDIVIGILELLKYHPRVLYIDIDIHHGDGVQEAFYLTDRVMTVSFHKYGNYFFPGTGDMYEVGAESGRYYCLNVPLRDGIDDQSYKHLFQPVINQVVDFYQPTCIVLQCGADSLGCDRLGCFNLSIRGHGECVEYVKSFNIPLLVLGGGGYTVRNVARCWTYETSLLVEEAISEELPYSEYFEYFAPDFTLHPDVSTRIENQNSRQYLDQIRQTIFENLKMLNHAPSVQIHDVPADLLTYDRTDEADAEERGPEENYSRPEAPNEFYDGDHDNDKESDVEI
Histone deacetylase 3/Nuclear receptor corepressor 2 (HDAC3/NCoR2), sequence (Q9Y618 whole entry, further chain): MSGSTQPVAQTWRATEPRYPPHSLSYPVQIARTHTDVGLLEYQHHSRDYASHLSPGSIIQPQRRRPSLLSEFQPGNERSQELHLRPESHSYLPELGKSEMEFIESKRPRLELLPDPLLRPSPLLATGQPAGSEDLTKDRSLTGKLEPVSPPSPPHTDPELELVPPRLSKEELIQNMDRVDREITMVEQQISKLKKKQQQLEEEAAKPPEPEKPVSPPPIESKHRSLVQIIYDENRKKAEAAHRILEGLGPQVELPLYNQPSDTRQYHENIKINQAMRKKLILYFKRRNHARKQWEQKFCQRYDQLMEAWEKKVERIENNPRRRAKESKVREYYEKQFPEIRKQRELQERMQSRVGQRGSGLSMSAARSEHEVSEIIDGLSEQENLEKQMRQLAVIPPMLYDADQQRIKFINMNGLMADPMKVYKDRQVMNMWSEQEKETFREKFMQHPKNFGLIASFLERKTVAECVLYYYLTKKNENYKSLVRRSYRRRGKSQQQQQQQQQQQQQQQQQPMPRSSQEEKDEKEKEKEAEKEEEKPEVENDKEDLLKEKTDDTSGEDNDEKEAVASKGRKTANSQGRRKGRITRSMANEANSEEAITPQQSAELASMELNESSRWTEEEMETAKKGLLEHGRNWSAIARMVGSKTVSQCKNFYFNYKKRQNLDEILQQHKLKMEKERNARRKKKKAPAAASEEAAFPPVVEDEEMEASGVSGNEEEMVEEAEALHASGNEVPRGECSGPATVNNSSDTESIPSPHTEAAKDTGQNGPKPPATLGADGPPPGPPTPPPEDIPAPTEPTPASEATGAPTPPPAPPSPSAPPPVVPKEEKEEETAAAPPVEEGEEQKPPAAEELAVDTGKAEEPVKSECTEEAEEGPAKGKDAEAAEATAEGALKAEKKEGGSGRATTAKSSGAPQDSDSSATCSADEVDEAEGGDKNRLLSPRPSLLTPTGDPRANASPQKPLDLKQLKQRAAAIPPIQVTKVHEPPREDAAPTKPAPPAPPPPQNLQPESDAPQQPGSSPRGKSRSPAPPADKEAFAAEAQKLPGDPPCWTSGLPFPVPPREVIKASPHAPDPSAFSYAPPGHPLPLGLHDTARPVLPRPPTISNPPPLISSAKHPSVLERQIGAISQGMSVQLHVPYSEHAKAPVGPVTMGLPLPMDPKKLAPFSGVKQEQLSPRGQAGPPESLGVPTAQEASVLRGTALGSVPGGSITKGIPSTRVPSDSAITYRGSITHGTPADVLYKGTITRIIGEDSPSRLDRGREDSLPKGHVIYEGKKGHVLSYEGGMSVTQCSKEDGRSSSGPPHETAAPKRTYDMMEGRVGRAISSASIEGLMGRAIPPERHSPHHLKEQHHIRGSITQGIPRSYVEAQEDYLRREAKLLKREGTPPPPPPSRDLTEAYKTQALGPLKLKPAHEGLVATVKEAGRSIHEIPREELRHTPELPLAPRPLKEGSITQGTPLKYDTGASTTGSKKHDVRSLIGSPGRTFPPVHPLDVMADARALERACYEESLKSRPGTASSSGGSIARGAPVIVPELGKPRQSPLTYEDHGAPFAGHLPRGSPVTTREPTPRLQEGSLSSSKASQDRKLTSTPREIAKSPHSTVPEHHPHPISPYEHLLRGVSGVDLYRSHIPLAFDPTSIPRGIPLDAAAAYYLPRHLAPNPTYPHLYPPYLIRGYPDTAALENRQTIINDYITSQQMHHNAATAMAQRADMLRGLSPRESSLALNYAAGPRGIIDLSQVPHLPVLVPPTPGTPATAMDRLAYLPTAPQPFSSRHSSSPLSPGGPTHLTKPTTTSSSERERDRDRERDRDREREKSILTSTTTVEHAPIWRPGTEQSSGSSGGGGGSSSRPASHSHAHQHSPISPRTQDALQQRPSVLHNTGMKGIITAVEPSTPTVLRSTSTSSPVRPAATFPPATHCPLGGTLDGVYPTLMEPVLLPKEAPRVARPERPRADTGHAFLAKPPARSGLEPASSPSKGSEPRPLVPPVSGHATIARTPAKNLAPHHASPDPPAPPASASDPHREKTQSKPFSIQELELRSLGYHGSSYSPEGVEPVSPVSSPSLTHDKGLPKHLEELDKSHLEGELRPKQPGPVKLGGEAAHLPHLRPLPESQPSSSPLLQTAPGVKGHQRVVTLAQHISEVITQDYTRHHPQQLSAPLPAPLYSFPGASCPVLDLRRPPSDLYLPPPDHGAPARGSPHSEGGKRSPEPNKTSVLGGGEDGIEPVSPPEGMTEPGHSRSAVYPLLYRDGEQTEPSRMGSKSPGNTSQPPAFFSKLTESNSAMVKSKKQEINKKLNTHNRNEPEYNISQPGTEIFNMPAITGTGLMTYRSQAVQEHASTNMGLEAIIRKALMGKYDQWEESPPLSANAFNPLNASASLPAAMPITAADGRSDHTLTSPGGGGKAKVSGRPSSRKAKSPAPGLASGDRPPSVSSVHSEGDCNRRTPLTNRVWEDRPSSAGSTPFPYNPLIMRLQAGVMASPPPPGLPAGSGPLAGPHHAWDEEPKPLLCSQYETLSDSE
Histone deacetylase 5, sequence (Q9UQL6 whole entry, the tested form may be a part): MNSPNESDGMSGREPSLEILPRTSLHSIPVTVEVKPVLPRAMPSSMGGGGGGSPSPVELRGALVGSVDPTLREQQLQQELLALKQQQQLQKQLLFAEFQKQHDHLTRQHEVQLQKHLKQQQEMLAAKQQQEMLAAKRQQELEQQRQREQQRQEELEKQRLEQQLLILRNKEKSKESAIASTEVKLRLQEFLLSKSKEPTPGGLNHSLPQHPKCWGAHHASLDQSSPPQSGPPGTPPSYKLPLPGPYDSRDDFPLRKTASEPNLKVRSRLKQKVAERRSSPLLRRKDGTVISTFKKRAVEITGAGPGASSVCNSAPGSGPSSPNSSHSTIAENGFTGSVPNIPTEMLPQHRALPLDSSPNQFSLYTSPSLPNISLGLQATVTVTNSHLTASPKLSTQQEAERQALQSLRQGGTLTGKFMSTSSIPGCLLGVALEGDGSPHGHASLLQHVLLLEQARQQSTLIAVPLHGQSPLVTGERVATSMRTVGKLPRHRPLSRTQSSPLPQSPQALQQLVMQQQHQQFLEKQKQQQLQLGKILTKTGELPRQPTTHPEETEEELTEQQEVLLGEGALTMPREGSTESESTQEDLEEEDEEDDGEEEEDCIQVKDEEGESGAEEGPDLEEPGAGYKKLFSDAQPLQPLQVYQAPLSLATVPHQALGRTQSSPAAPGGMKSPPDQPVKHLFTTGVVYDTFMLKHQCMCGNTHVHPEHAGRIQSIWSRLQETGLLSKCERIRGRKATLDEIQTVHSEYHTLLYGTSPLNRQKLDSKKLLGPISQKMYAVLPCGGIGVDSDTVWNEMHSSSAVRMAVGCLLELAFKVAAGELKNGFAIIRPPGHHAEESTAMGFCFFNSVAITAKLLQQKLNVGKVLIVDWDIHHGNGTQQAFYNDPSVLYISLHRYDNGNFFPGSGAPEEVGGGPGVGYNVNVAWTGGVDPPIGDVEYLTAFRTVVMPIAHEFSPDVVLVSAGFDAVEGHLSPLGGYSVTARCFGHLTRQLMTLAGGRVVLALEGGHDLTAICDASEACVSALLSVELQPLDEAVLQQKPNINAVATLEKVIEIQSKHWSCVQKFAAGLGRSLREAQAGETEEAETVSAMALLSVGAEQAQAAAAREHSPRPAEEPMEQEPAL

inhibition [2]: Active | Ki (Histone deacetylase 5): 701 nM | Ki [5]: 306 nM | inhibition [7]: Active | Ki (Histone deacetylase 11): 495 nM | Ki (Histone deacetylase 1): 358 nM
SMILES: CN1C(=O)C2CN(Cc3c2c2ccccc2n3Cc2ccc(C(=O)NO)cc2)C1=O (stereo unspecified)
Activity (MV4-11): inactive | Activity (Mus musculus [1]): Active | inhibition (Mus musculus [3]): Active | Activity (Mus musculus [4]): Non-Toxic | Activity (Mus musculus [6]): Active | Activity (Mus musculus [8]): Active | Activity (HEL): inactive | Activity (Mus musculus [9]): Active | Activity (Mus musculus [10]): 50% | Activity (Mus musculus [11]): Non-Toxic

From ChEMBL document CHEMBL4043295, “Marbostat-100 Defines a New Class of Potent and Selective Antiinflammatory and Antirheumatic Histone Deacetylase 6 Inhibitors” (J Med Chem, 2018)
